Test results: article PMC3572549 (Bioorganic & medicinal chemistry, 2012)

How the values were obtained:
[1] = tested on: cellular microtubules in A-10 cells; test: Loss of cellular; type: cell-based, rat; details: for Effect on cellular microtubules (in words): concentrations as high as 10 or 40 µM
Procedure, shortened: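 Rat aortic smooth muscle A-10 cells were exposed to DMSO vehicle or test compound for 18 h, fixed in cold methanol, and stained for β-tubulin by indirect immunofluorescence. […] It is reported as mean ±SD of 3–4 independent experiments.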

MDA-MB-435 cells = test: Cell cycle distribution by flow cytometry; type: cell-based, human; details: 44.1 nM or 73.5 nM, 18 h
[2] = tested on: purified porcine brain tubulin; test: Preliminary study of inhibition of tubulin polymerization; type: biochemical; details: porcine brain tubulin 2.5 mg/mL, absorbance at 340 nm, 37 °C
Procedure, shortened: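 Porcine brain tubulin (2.5 mg/mL) was incubated with test compound, colchicine or DMSO vehicle. Polymerization was followed turbidimetrically as absorbance at 340 nm at 37 °C.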

mitotic spindles = test: Formation of aberrant mitotic spindles; type: cell-based; details: data not shown
Water solubility = type: physicochemical

| SMILES | Effect on cellular microtubules (in words) [1] | Effect on mitotic spindles (mitotic spindles) | other results |
| --- | --- | --- | --- |
| COc1ccc(Nc2nc(N)nc3[nH]c4ccccc4c23)cc1 [Compound 4, N^4-(4-Methoxyphenyl)-9H-pyrimido[4,5-b]indole-2,4-diamine] | inactive |  |  |
| COc1ccc(N(C)c2nc(N)nc3[nH]c4ccccc4c23)cc1 [Compound 6, N^4-(4-Methoxyphenyl)-N^4-methyl-9H-pyrimido[4,5-b]indole-2,4-diamine] | active | caused the formation of aberrant mitotic spindles | Effect on interphase microtubule network (immunofluorescence) ([1]; 500 nM 6, 18 h incubation): extensive loss of the interphase microtubule network; Effect on cell cycle distribution (MDA-MB-435 cells): accumulation of cells in the G2/M phase of the cell cycle; Inhibition of tubulin assembly (initial study, in words) [2]: potent inhibitor of tubulin assembly |
| COc1ccc(N(C)c2nc(N)nc3[nH]c4ccccc4c23)cc1.Cl [Compound 6·HCl, 4-((4-Methoxyphenyl)(methyl)amino)-9H-pyrimido[4,5-b]indol-2-aminium chloride] |  |  | Solubility in water (Water solubility): freely soluble in water |
| COc1ccc(N(C)c2nc(NC(=O)C(C)(C)C)nc3[nH]c4ccccc4c23)cc1 [Compound 7, N-{4-[(4-Methoxyphenyl)(methyl)amino]-9H-pyrimido[4,5-b]indol-2-yl}-2,2-dimethylpropanamide] | inactive |  |  |
| COc1cccc(N(C)c2nc(N)nc3[nH]c4ccccc4c23)c1 [Compound 10, N^4-(3-Methoxyphenyl)-N^4-methyl-9H-pyrimido[4,5-b]indole-2,4-diamine] | inactive |  |  |
| COc1cc(Nc2nc(N)nc3[nH]c4ccccc4c23)cc(OC)c1OC [Compound 12, N^4-(3,4,5-Trimethoxyphenyl)-9H-pyrimido[4,5-b]indole-2,4-diamine] | inactive |  |  |
| Cc1ccc(N(C)c2nc(N)nc3[nH]c4ccccc4c23)cc1 [Compound 13, N^4-Methyl-N^4-(4-methylphenyl)-9H-pyrimido[4,5-b]indole-2,4-diamine] | inactive |  |  |
| CCN(c1ccc(OC)cc1)c1nc(N)nc2[nH]c3ccccc3c12 [Compound 14, N^4-Ethyl-N^4-(4-methoxyphenyl)-9H-pyrimido[4,5-b]indole-2,4-diamine] | active | caused the formation of aberrant mitotic spindles |  |
| CCOc1ccc(N(C)c2nc(N)nc3[nH]c4ccccc4c23)cc1 [Compound 15, N^4-(4-Ethoxyphenyl)-N^4-methyl-9H-pyrimido[4,5-b]indole-2,4-diamine] | active | caused the formation of aberrant mitotic spindles |  |
